{
  "source": "ChEMBL document CHEMBL3734708",
  "about": "“Synthesis, cytotoxicity and antiviral evaluation of new series of imidazo[4,5-g]quinoline and pyrido[2,3-g]quinoxalinone derivatives” (Eur J Med Chem, 2015)",
  "data": [
    {"test_system": "Human immunodeficiency virus 1", "experiment": "Antiviral activity against HIV-1 3B infected in human MT4 cells assessed as protection against virus-induced cytopathic effect after 4 days by MTT assay", "format": "functional, organism-based", "conditions": "Human immunodeficiency virus 1, 3B, MT4, 96 h", "how_it_was_run": "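MT-4 cells (1 × 10^4/well in RPMI) with or without serial compound dilutions, infected with HIV-1 at 100 CCID50 (m.o.i. 0.01). After 4 days at 37 °C, protection from cytopathogenicity read by MTT. EC50 by linear regression versus untreated controls; mean of three independent determinations.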", "units": {"EC50": "µM"}, "values": [
      {"smiles": "CCCn1c(=O)c(-c2ccccc2)nc2cc3cccnc3c(Cl)c21", "EC50": "> 40"},
      {"smiles": "O=c1c(-c2ccccc2)nc2cc3cccnc3c(Cl)c2n1CC1CCCCC1", "EC50": "> 23"},
      {"smiles": "O=c1c(-c2ccccc2)nc2cc3cccnc3c(Cl)c2n1C1CCCCC1", "EC50": "> 48"}
    ]},
    {"test_system": "Human alphaherpesvirus 1", "experiment": "Antiviral activity against HSV-1 KOS ATCC VR- 1493 infected in african green monkey Vero-76 cells after 3 days by plaque reduction assay", "format": "functional, organism-based", "conditions": "Human alphaherpesvirus 1, KOS ATCC VR1493, Vero 76, 72 h", "units": {"EC50": "µM"}, "values": [
      {"smiles": "CCCn1c(=O)c(-c2ccccc2)nc2cc3cccnc3c(Cl)c21", "EC50": "> 50"},
      {"smiles": "O=c1c(-c2ccccc2)nc2cc3cccnc3c(Cl)c2n1CC1CCCCC1", "EC50": "> 20"},
      {"smiles": "O=c1c(-c2ccccc2)nc2cc3cccnc3c(Cl)c2n1C1CCCCC1", "EC50": "> 70"}
    ]},
    {"test_system": "not listed separately", "experiment": "Cytotoxicity against MDBK cells assessed as reduction in cell viability after 72 hrs by MTT assay", "format": "cell-based, Bos taurus", "conditions": "cattle", "how_it_was_run": "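MDBK cells seeded at 6 × 10^5 cells/mL in MEM-E with L-glutamine, 1 mM sodium pyruvate, kanamycin and 10% horse serum. Mock-infected cultures held with serial compound dilutions at 37 °C, 5% CO2. MTT viability read after 72 h. 50% cytotoxic concentration from linear regression as % of untreated controls. Three independent determinations.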", "units": {"CC50 at 72 h": "µM"}, "values": [
      {"smiles": "CCCn1c(=O)c(-c2ccccc2)nc2cc3cccnc3c(Cl)c21", "CC50 at 72 h": 40},
      {"smiles": "O=c1c(-c2ccccc2)nc2cc3cccnc3c(Cl)c2n1CC1CCCCC1", "CC50 at 72 h": 50},
      {"smiles": "O=c1c(-c2ccccc2)nc2cc3cccnc3c(Cl)c2n1C1CCCCC1", "CC50 at 72 h": "> 100"}
    ]},
    {"test_system": "Bovine viral diarrhea virus 1", "experiment": "Antiviral activity against BVDV NADL ATCC VR-534 infected in MDBK cells assessed as protection against virus-induced cytopathic effect after 3 or 4 days by MTT assay", "format": "functional, organism-based", "conditions": "Bovine viral diarrhea virus isolates and strains, NADL ATCC VR-534, MDBK", "how_it_was_run": "(§1)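 BHK-21 (YFV, Reo-1) or MDBK (BVDV) cells seeded at 5 × 10^4 or 3 × 10^4 cells/well and grown overnight to confluence. Monolayers infected at m.o.i. 0.01 in maintenance medium (MEM-Earle, 0.5% inactivated FBS). Serial compound dilutions added 2 h after infection; 37 °C for 3-4 days. Viability read by MTT. EC50 by linear regression versus untreated controls; mean of three determinations.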", "units": {"EC50": "µM"}, "values": [
      {"smiles": "CCCn1c(=O)c(-c2ccccc2)nc2cc3cccnc3c(Cl)c21", "EC50": 33},
      {"smiles": "O=c1c(-c2ccccc2)nc2cc3cccnc3c(Cl)c2n1CC1CCCCC1", "EC50": 4},
      {"smiles": "O=c1c(-c2ccccc2)nc2cc3cccnc3c(Cl)c2n1C1CCCCC1", "EC50": 4}
    ]},
    {"test_system": "Yellow fever virus", "experiment": "Antiviral activity against YFV 17-D vaccine (Stamaril Pasteur J07B01) infected in BHK21 cells assessed as protection against virus-induced cytopathic effect after 3 or 4 days by MTT assay", "format": "functional, organism-based", "conditions": "BHK-21", "how_it_was_run": "as §1", "units": {"EC50": "µM"}, "values": [
      {"smiles": "CCCn1c(=O)c(-c2ccccc2)nc2cc3cccnc3c(Cl)c21", "EC50": "> 100"},
      {"smiles": "O=c1c(-c2ccccc2)nc2cc3cccnc3c(Cl)c2n1CC1CCCCC1", "EC50": "> 15"},
      {"smiles": "O=c1c(-c2ccccc2)nc2cc3cccnc3c(Cl)c2n1C1CCCCC1", "EC50": "> 100"}
    ]},
    {"test_system": "Human poliovirus 1 strain Sabin", "experiment": "Antiviral activity against Human poliovirus 1 strain Sabin 1 virus infected in african green monkey Vero-76 cells after 2 days by plaque reduction assay", "format": "functional, organism-based", "conditions": "Enterovirus C, 1, Vero 76, 48 h", "units": {"EC50": "µM"}, "values": [
      {"smiles": "CCCn1c(=O)c(-c2ccccc2)nc2cc3cccnc3c(Cl)c21", "EC50": "> 50"},
      {"smiles": "O=c1c(-c2ccccc2)nc2cc3cccnc3c(Cl)c2n1CC1CCCCC1", "EC50": "> 20"},
      {"smiles": "O=c1c(-c2ccccc2)nc2cc3cccnc3c(Cl)c2n1C1CCCCC1", "EC50": "> 70"}
    ]},
    {"test_system": "Mammalian orthoreovirus 1", "experiment": "Antiviral activity against Reovirus 1 ATCC VR- 214 infected in BHK21 cells assessed as protection against virus-induced cytopathic effect after 3 or 4 days by MTT assay", "format": "functional, cell-based", "conditions": "Mammalian orthoreovirus 1, ATCC VR- 214, BHK-21", "how_it_was_run": "as §1", "units": {"EC50": "µM"}, "values": [
      {"smiles": "CCCn1c(=O)c(-c2ccccc2)nc2cc3cccnc3c(Cl)c21", "EC50": "> 100"},
      {"smiles": "O=c1c(-c2ccccc2)nc2cc3cccnc3c(Cl)c2n1CC1CCCCC1", "EC50": "> 15"},
      {"smiles": "O=c1c(-c2ccccc2)nc2cc3cccnc3c(Cl)c2n1C1CCCCC1", "EC50": "> 100"}
    ]},
    {"test_system": "Coxsackievirus B5", "experiment": "Antiviral activity against CVB-5 virus Faulkner ATCC VR-185 infected in african green monkey Vero-76 cells after 3 days by plaque reduction assay", "format": "functional, organism-based", "conditions": "Enterovirus B, Faulkner ATCC VR-185, Vero 76, 72 h", "units": {"EC50": "µM"}, "values": [
      {"smiles": "CCCn1c(=O)c(-c2ccccc2)nc2cc3cccnc3c(Cl)c21", "EC50": 7},
      {"smiles": "O=c1c(-c2ccccc2)nc2cc3cccnc3c(Cl)c2n1CC1CCCCC1", "EC50": "> 20"},
      {"smiles": "O=c1c(-c2ccccc2)nc2cc3cccnc3c(Cl)c2n1C1CCCCC1", "EC50": "> 70"}
    ]},
    {"test_system": "not listed separately", "experiment": "Cytotoxicity against human MT4 cells assessed as reduction in cell proliferation after 96 hrs by MTT assay", "format": "cell-based", "conditions": "not given", "how_it_was_run": "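MT-4 cells in exponential growth seeded at 1 × 10^5 cells/mL in RPMI-1640 with 10% FBS and penicillin/streptomycin. Cultured with serial compound dilutions at 37 °C, 5% CO2. MTT viability after 96 h. CC50 by linear regression against untreated controls. Mean of three independent determinations.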", "units": {"CC50 at 96 h": "µM"}, "values": [
      {"smiles": "CCCn1c(=O)c(-c2ccccc2)nc2cc3cccnc3c(Cl)c21", "CC50 at 96 h": 40},
      {"smiles": "O=c1c(-c2ccccc2)nc2cc3cccnc3c(Cl)c2n1CC1CCCCC1", "CC50 at 96 h": 23},
      {"smiles": "O=c1c(-c2ccccc2)nc2cc3cccnc3c(Cl)c2n1C1CCCCC1", "CC50 at 96 h": 48}
    ]},
    {"test_system": "Vaccinia virus", "experiment": "Antiviral activity against VV Elstree ATCC VR-1549 infected in african green monkey Vero-76 cells after 3 days by plaque reduction assay", "format": "functional, organism-based", "conditions": "Orthopoxvirus vaccinia, Elstree ATCC VR-1549, Vero 76, 72 h", "units": {"EC50": "µM"}, "values": [
      {"smiles": "CCCn1c(=O)c(-c2ccccc2)nc2cc3cccnc3c(Cl)c21", "EC50": "> 50"},
      {"smiles": "O=c1c(-c2ccccc2)nc2cc3cccnc3c(Cl)c2n1CC1CCCCC1", "EC50": "> 20"},
      {"smiles": "O=c1c(-c2ccccc2)nc2cc3cccnc3c(Cl)c2n1C1CCCCC1", "EC50": "> 70"}
    ]},
    {"test_system": "Respiratory syncytial virus", "experiment": "Antiviral activity against RSVA2 ATCC VR-1540 infected in african green monkey Vero-76 cells after 5 days by plaque reduction assay", "format": "functional, organism-based", "conditions": "human respiratory syncytial virus, A2 ATCC VR-1540, Vero 76, 120 h", "units": {"EC50": "µM"}, "values": [
      {"smiles": "CCCn1c(=O)c(-c2ccccc2)nc2cc3cccnc3c(Cl)c21", "EC50": "> 50"},
      {"smiles": "O=c1c(-c2ccccc2)nc2cc3cccnc3c(Cl)c2n1CC1CCCCC1", "EC50": "> 20"},
      {"smiles": "O=c1c(-c2ccccc2)nc2cc3cccnc3c(Cl)c2n1C1CCCCC1", "EC50": "> 70"}
    ]},
    {"test_system": "not listed separately", "experiment": "Cytotoxicity against african green monkey Vero 76 cells assessed as reduction in cell viability after 48 to 96 hrs by MTT assay", "format": "cell-based", "conditions": "chlorocebus sabaeus", "how_it_was_run": "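Vero-76 cells plated at 4 × 10^5 cells/mL in D-MEM with L-glutamine, kanamycin and 10% FBS. Incubated with serial dilutions of test compounds at 37 °C, 5% CO2 for 48-96 h. Viability by MTT. CC50 by linear regression relative to untreated cells. Mean of three independent runs.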", "units": {"CC50": "µM"}, "values": [
      {"smiles": "CCCn1c(=O)c(-c2ccccc2)nc2cc3cccnc3c(Cl)c21", "CC50": 50},
      {"smiles": "O=c1c(-c2ccccc2)nc2cc3cccnc3c(Cl)c2n1CC1CCCCC1", "CC50": 20},
      {"smiles": "O=c1c(-c2ccccc2)nc2cc3cccnc3c(Cl)c2n1C1CCCCC1", "CC50": 70}
    ]},
    {"test_system": "Vesicular stomatitis virus", "experiment": "Antiviral activity against VSV Indiana ATCC VR-158 infected in african green monkey Vero-76 cells after 2 days by plaque reduction assay", "format": "functional, organism-based", "conditions": "Indiana ATCC VR-158, Vero 76, 48 h", "units": {"EC50": "µM"}, "values": [
      {"smiles": "CCCn1c(=O)c(-c2ccccc2)nc2cc3cccnc3c(Cl)c21", "EC50": "> 50"},
      {"smiles": "O=c1c(-c2ccccc2)nc2cc3cccnc3c(Cl)c2n1CC1CCCCC1", "EC50": "> 20"},
      {"smiles": "O=c1c(-c2ccccc2)nc2cc3cccnc3c(Cl)c2n1C1CCCCC1", "EC50": "> 70"}
    ]},
    {"test_system": "not listed separately", "experiment": "Cytotoxicity against BHK21 cells assessed as reduction in cell viability after 72 hrs by MTT assay", "format": "cell-based, Mesocricetus auratus, BHK-21", "conditions": "hamster", "how_it_was_run": "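BHK cells seeded at 1 × 10^6 cells/mL in MEM-E with L-glutamine, 1 mM sodium pyruvate, kanamycin and 10% FBS. Mock-infected cells exposed to serial dilutions of compound at 37 °C, 5% CO2, run in parallel with the antiviral assays. Viability by MTT at 72 h. CC50 by linear regression vs untreated controls. Mean of three independent determinations.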", "units": {"CC50 at 72 h": "µM"}, "values": [
      {"smiles": "CCCn1c(=O)c(-c2ccccc2)nc2cc3cccnc3c(Cl)c21", "CC50 at 72 h": "> 100"},
      {"smiles": "O=c1c(-c2ccccc2)nc2cc3cccnc3c(Cl)c2n1CC1CCCCC1", "CC50 at 72 h": 15},
      {"smiles": "O=c1c(-c2ccccc2)nc2cc3cccnc3c(Cl)c2n1C1CCCCC1", "CC50 at 72 h": "> 100"}
    ]}
  ]
}
